Measured values from ChEMBL document CHEMBL1152304, “Alteration of the bis-tetrahydrofuran core stereochemistries in asimicin can affect the cytotoxicity” (J Med Chem, 2008).

Legend:
L1210 [1] = assay: Cytotoxicity against mouse L1210 cells at 60 ug by disk diffusion assay; format: functional
How it was run: (§1)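 15 µL of sample dried overnight on 6.5 mm filter disk. Disk placed near edge of 60 mm dish of cells plated in soft agar, incubated 7-10 days. Zone of inhibition measured from disk edge to start of normal-sized colony formation, disk diameter taken as 200 units. Overly toxic samples diluted 1:4 or 1:10 and retested.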

L1210 [2] = assay: Cytotoxicity against mouse L1210 cells at 15 ug by disk diffusion assay; format: functional; how it was run: as §1
L1210 [3] = assay: Cytotoxicity against mouse L1210 cells at 3.75 ug by disk diffusion assay; format: functional; how it was run: as §1
L1210 [4] = assay: Cytotoxicity against mouse L1210 cells at 0.94 ug by disk diffusion assay; format: functional; how it was run: as §1
MC-38 [5] = assay: Cytotoxicity against mouse Colon 38 cells at 15 ug by disk diffusion assay; format: functional; how it was run: as §1
MC-38 [6] = assay: Cytotoxicity against mouse Colon 38 cells at 3.75 ug by disk diffusion assay; format: functional; how it was run: as §1
MC-38 [7] = assay: Cytotoxicity against mouse Colon 38 cells at 0.94 ug by disk diffusion assay; format: functional; how it was run: as §1
HCT-116 [8] = assay: Cytotoxicity against human HCT116 cells at 15 ug by disk diffusion assay; format: functional; how it was run: as §1
[9] = Cytotoxicity against human H125M cells at 15 ug by disk diffusion assay; format: functional; how it was run: as §1
CCRF-CEM [10] = assay: Cytotoxicity against human CEM cells at 15 ug by disk diffusion assay; format: functional; how it was run: as §1
[11] = Cytotoxicity against human CFU-GM cells at 60 ug by disk diffusion assay; format: functional; how it was run: as §1
[12] = Cytotoxicity against human CFU-GM cells at 15 ug by disk diffusion assay; format: functional; how it was run: as §1
[13] = Cytotoxicity against human CFU-GM cells at 3.75 ug by disk diffusion assay; format: functional; how it was run: as §1
[14] = Cytotoxicity against human CFU-GM cells at 0.94 ug by disk diffusion assay; format: functional; how it was run: as §1
MC-38 [15] = assay: Cytotoxicity against mouse Colon 38 cells at 60 ug by disk diffusion assay; format: functional; how it was run: as §1
[16] = Inhibition of bovine heart mitochondrial complex1 activity; design: species or system Bos taurus
How it was run: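 Bovine heart submitochondrial particles, 15 µg/mL, in 0.25 M sucrose, 1 mM MgCl2, 50 mM phosphate pH 7.5. Inhibitor added at various concentrations and equilibrated 5 min. Reaction started with 150 µM NADH and followed spectrophotometrically at 340 nm. IC50 derived.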

HCT-116 [17] = assay: Cytotoxicity against human HCT116 cells; format: functional, cell-based
L1210 [18] = assay: Cytotoxicity against mouse L1210 cells at 30 ug by disk diffusion assay; format: functional; how it was run: as §1
L1210 [19] = assay: Cytotoxicity against mouse L1210 cells at 3 ug by disk diffusion assay; format: functional; how it was run: as §1
L1210 [20] = assay: Cytotoxicity against mouse L1210 cells at 0.3 ug by disk diffusion assay; format: functional; how it was run: as §1
MC-38 [21] = assay: Cytotoxicity against mouse Colon 38 cells at 30 ug by disk diffusion assay; format: functional; how it was run: as §1
MC-38 [22] = assay: Cytotoxicity against mouse Colon 38 cells at 3 ug by disk diffusion assay; format: functional; how it was run: as §1
MC-38 [23] = assay: Cytotoxicity against mouse Colon 38 cells at 0.3 ug by disk diffusion assay; format: functional; how it was run: as §1
HCT-116 [24] = assay: Cytotoxicity against human HCT116 cells at 30 ug by disk diffusion assay; format: functional; how it was run: as §1
[25] = Cytotoxicity against human H125M cells at 30 ug by disk diffusion assay; format: functional; how it was run: as §1
CCRF-CEM [26] = assay: Cytotoxicity against human CEM cells at 30 ug by disk diffusion assay; format: functional; how it was run: as §1
[27] = Cytotoxicity against human CFU-GM cells at 30 ug by disk diffusion assay; format: functional; how it was run: as §1
[28] = Cytotoxicity against human CFU-GM cells at 3 ug by disk diffusion assay; format: functional; how it was run: as §1
[29] = Cytotoxicity against human CFU-GM cells at 0.3 ug by disk diffusion assay; format: functional; how it was run: as §1
[30] = Cytotoxicity against human H125M cells at 60 ug by disk diffusion assay; format: functional; how it was run: as §1

Compound | inhibition zone (IZ) (L1210 [1]) [Zone units] | inhibition zone (IZ) (L1210 [2]) [Zone units] | inhibition zone (IZ) (L1210 [3]) [Zone units] | inhibition zone (IZ) (L1210 [4]) [Zone units] | inhibition zone (IZ) (MC-38 [5]) [Zone units] | inhibition zone (IZ) (MC-38 [6]) [Zone units] | inhibition zone (IZ) (MC-38 [7]) [Zone units] | inhibition zone (IZ) (HCT-116 [8]) [Zone units] | inhibition zone (IZ) [9] [Zone units] | inhibition zone (IZ) (CCRF-CEM [10]) [Zone units] | inhibition zone (IZ) [11] [Zone units] | inhibition zone (IZ) [12] [Zone units] | inhibition zone (IZ) [13] [Zone units] | inhibition zone (IZ) [14] [Zone units] | inhibition zone (IZ) (MC-38 [15]) [Zone units] | IC50 [16] [nM] | IC50 (HCT-116 [17]) [nM] | further results
CCCCCCCCCC[C@@H](O)[C@H]1CC[C@@H]([C@@H]2CC[C@H]([C@H](O)CCCCCCCCCC[C@@H](O)CC3=C[C@H](C)OC3=O)O2)O1 | 450 | 100 | 150 | 150 | 800 | 750 | 550 | 500 | 350 | 0 | 650 | 300 | 500 | 450 | 800 | 7.5 | 18 | –
CCCCCCC[C@H](O)CC[C@H](O)[C@H]1CC[C@H]([C@H]2CC[C@H]([C@@H](O)CCCCCCCCCC[C@@H](O)CC3=C[C@H](C)OC3=O)O2)O1 | 600 | 300 | 400 | 100 | 900 | 850 | 750 | 600 | 550 | 150 | 750 | 300 | 450 | 450 | >1000 | – | – | –
CCCCCCCCCC[C@H](O)[C@H]1CC[C@@H]([C@@H]2CC[C@H]([C@@H](O)CCCCCCCCCC[C@@H](O)CC3=C[C@H](C)OC3=O)O2)O1 | 650 | 200 | 250 | 100 | 900 | 800 | 700 | 550 | 400 | 0 | 700 | 250 | 600 | 550 | 800 | 5 | 0.69 | –
CCCCCCC[C@H](O)CC[C@H](O)[C@H]1CC[C@H]([C@H]2CC[C@H]([C@H](O)CCCCCCCCCC[C@@H](O)CC3=C[C@H](C)OC3=O)O2)O1 | 700 | 250 | 350 | 150 | 950 | 750 | 600 | 600 | 100 | 0 | 700 | 400 | 550 | 500 | 900 | – | – | –
CCCCCCCCCC[C@@H](O)[C@H]1CC[C@@H]([C@@H]2CC[C@@H]([C@H](O)CCCCCCCCCC[C@@H](O)CC3=C[C@H](C)OC3=O)O2)O1 | – | – | – | – | – | – | – | – | – | – | – | – | – | – | – | 2 | – | inhibition zone (IZ) (L1210 [18]): 300 Zone units; inhibition zone (IZ) (L1210 [19]): 200 Zone units; inhibition zone (IZ) (L1210 [20]): 100 Zone units; inhibition zone (IZ) (MC-38 [21]): 850 Zone units; inhibition zone (IZ) (MC-38 [22]): 700 Zone units; inhibition zone (IZ) (MC-38 [23]): 450 Zone units; inhibition zone (IZ) (HCT-116 [24]): 500 Zone units; inhibition zone (IZ) [25]: 500 Zone units; inhibition zone (IZ) (CCRF-CEM [26]): 200 Zone units; inhibition zone (IZ) [27]: 650 Zone units; inhibition zone (IZ) [28]: 550 Zone units; inhibition zone (IZ) [29]: 450 Zone units
C[C@H]1C=C(C[C@H](O)CCCCCCCCCC[C@@H](O)[C@H]2CC[C@H]([C@H]3CC[C@H]([C@H](O)CCCCCCCCCCO)O3)O2)C(=O)O1 | – | – | – | – | – | – | – | – | – | – | – | – | – | – | – | – | – | inhibition zone (IZ) (L1210 [18]): 200 Zone units; inhibition zone (IZ) (L1210 [19]): 100 Zone units; inhibition zone (IZ) (L1210 [20]): 50 Zone units; inhibition zone (IZ) (MC-38 [21]): 800 Zone units; inhibition zone (IZ) (MC-38 [22]): 600 Zone units; inhibition zone (IZ) (MC-38 [23]): 450 Zone units; inhibition zone (IZ) (HCT-116 [24]): 600 Zone units; inhibition zone (IZ) [25]: 500 Zone units; inhibition zone (IZ) (CCRF-CEM [26]): 150 Zone units; inhibition zone (IZ) [27]: 650 Zone units; inhibition zone (IZ) [28]: 550 Zone units; inhibition zone (IZ) [29]: 450 Zone units
CCCCCCCCCC[C@H](O)[C@H]1CC[C@H]([C@H]2CC[C@H]([C@@H](O)CCCCCCCCCC[C@@H](O)CC3=C[C@H](C)OC3=O)O2)O1 | 800 | 150 | 400 | 100 | 800 | 800 | 700 | 600 | 450 | 150 | – | – | – | – | 800 | 9 | 0.45 | –
CCCCCCCCCC[C@@H](O)[C@@H]1CC[C@@H]([C@@H]2CC[C@@H]([C@H](O)CCCCCCCCCC(O)CC3=CC(C)OC3=O)O2)O1 (stereo partly specified) [BULLATACIN] | 550 | 200 | 250 | 150 | 850 | 800 | 650 | 650 | – | 100 | 700 | 550 | 450 | 450 | 1000 | 2.5 | 1.4 | inhibition zone (IZ) [30]: 400 Zone units
CCCCCCCCCC[C@@H](O)[C@H]1CC[C@@H]([C@H]2CC[C@H]([C@H](O)CCC[C@H](O)CCCCCCCC3=C[C@H](C)OC3=O)O2)O1 [TRILOBIN] | 850 | 200 | 200 | 100 | 800 | 800 | 600 | 450 | 350 | 100 | 550 | 350 | 500 | 400 | 950 | – | – | –
CCCCCCCCCC[C@H](O)[C@H]1CC[C@@H]([C@@H]2CC[C@H]([C@H](O)CCCCCCCCCC[C@@H](O)CC3=C[C@H](C)OC3=O)O2)O1 [rolliniastatin-1] | 600 | 200 | 250 | 100 | 1000 | 800 | 700 | 600 | 600 | 0 | 750 | 350 | 400 | 400 | 900 | 3 | 0.22 | –
